Assay outcomes deposited in PubChem BioAssay by Johns Hopkins Ion Channel Center.
Sampled rows, rich in hits. Any-hit rate of the full collection: about 3.5%.
RGS4 pot = RGS4 potentiators or activators, primary screen, cell-based, HEK293 M3R inducible RGS4, calcium flux | carbachol calcium flux Fluo4; stronger effect = lower value | B-score at 10 µM | hit rate 0.92% among 310,000;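 active = B-score of the integrated calcium signal more than 4 SD below the library mean, with starting fluorescence not abnormally high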;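 note: negative B-score means reduced calcium response which marks RGS4 activation or potentiation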
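System: HEK293 FlpIn-TREx cells, stable M3R, doxycycline-inducible RGS4. Timing: overnight RGS4 induction, 30 min dye load 37 °C, 20 min compound RT. Also added: carbachol, ECmax concentration. Measured by: Fluo4 fluorescence kinetic imaging of calcium. Evaluation: integrated calcium ratio converted to B score.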
MrgX1 ag = agonists of human MrgX1 receptor, primary screen, HEK293 cells, Fluo-4 calcium flux; Mas-related G-protein coupled receptor member X1 (Homo sapiens), Q96LB2; Fluo-4 calcium fluorescence, agonist mode; stronger effect = higher value; B-score at 10 µM; hit rate 0.44% among 310,000; AID 588627, 2011;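 active = calcium response B-score plate-corrected fluorescence ratio at least 3 library SD, with starting fluorescence B-score inside 5 SD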
Target sequence (Q96LB2 whole entry, looked up): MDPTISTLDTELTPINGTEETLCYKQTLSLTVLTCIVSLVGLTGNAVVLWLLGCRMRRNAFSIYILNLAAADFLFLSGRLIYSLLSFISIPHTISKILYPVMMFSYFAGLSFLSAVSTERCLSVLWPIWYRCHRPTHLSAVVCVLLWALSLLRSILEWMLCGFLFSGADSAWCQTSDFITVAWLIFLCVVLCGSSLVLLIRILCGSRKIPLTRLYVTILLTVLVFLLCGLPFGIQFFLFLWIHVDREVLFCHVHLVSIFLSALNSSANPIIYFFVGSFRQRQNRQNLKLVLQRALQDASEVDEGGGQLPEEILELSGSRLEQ
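times = overnight plating, then 30 min 37 °C plus 30 min room-temperature dye loading | assay system = stable human MrgX1 HEK293 cell line | input = fifteen thousand cells per well | signal = kinetic calcium dye fluorescence, Fluo-4 NW | dosing = compound delivered in addition one of three | read-out = B-scored fluorescence response ratio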
RGS4 inh = RGS4 inhibitors, primary screen, cell-based, HEK293 M3R inducible RGS4, calcium flux; Fluo-4 calcium flux; stronger effect = higher value; triggered by carbachol at its EC20; hit rate 0.45% among 310,000; Regulator of G-protein signaling 4 (Homo sapiens), P49798; B-score at 10 µM;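 active = B-score, a plate-corrected calcium signal, over three deviations above library mean, with baseline fluorescence within five deviations of library mean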;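 note: RGS4 expression induced by doxycycline in cells with stable M3 receptor; B-score is computed from the integrated fluorescence ratio over baseline after carbachol; higher B-score means a larger calcium signal and so more RGS4 inhibition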
Target sequence (P49798 whole entry, looked up): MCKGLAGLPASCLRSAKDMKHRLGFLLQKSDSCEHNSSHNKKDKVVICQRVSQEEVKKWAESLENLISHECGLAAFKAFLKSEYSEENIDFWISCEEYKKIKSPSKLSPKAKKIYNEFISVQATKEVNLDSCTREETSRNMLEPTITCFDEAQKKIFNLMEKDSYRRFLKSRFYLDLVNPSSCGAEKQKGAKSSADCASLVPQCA
MrgX1 allo act = positive allosteric modulators of MrgX1, primary screen, HEK293 cells, Fluo-4 calcium flux | Mas-related G-protein coupled receptor member X1 (Homo sapiens), Q96LB2 | FDSS; stronger effect = higher value | B-score at 10 µM | hit rate 0.63% among 310,000 | AID 588675, 2011;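 active = plate-corrected calcium response at least 3 library SD above typical, normal starting fluorescence, not activating the receptor alone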;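 note: compound read alongside a low EC10 to EC30 dose of BAM8-22 agonist; peak minus trough fluorescence over baseline measured at the second addition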
MrgX1 antagonist = antagonists of human MrgX1 receptor, primary screen, HEK293 cells, Fluo-4 calcium flux. Mas-related G-protein coupled receptor member X1 (Homo sapiens), Q96LB2. BAM8-22 antagonism; stronger effect = lower value. B-score at 10 µM. hit rate 1.3% among 310,000. AID 588676, 2011;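 active = calcium-response B-score plate-corrected more than 3 library SD below zero, starting fluorescence within 5 deviations, no agonist response on first addition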;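 note: peak minus trough fluorescence over baseline after final BAM8-22 challenge near maximal dose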
RGS4 inh valid = enhanced carbachol calcium response, M3R/RGS4 cells, RGS4 inhibitor project, cell-based, validation screen, HEK293 M3R/RGS4, calcium flux | shares compounds with RGS4 inh | carbachol calcium Fluo-4 fluorescence; carbachol added at its EC20; 0 = buffer wells, 100 = carbachol control | calcium response, % at 10 µM | hit rate 65% among 1,700 | AID 492999, 2010;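 active = duplicate-averaged calcium response above the buffer-only control mean plus 5 SD of those controls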;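 note: integrated fluorescence ratio F max minus min over baseline F0; higher response in RGS4-induced cells means RGS4 inhibition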
M3R Ca ctr = carbachol calcium response in non-induced M3R cells, confirmation, counter-screen for RGS4 inhibitor project, cell-based, HEK293 M3R; shares compounds with RGS4 inh; carbachol calcium Fluo-4; submaximal (EC20) carbachol stimulus; buffer wells 0%, carbachol control wells 100%; activity (percent), % at 10 µM; hit rate 20% among 1,900; call rule not given here;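 note: RGS4 induction absent so cells express M3R without RGS4; higher means more calcium signal and flags a non-specific hit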
M3R basal Ca ctr = signal in non-induced cells without carbachol, RGS4 inhibitor counter-screen. HEK293 M3R/RGS4 non-induced, Fluo-4 calcium, no carbachol; normalised: buffer wells 0%, carbachol wells 100%. calcium response (agonist-mode artifact), % at 10 µM. shares compounds with RGS4 inh. hit rate 22% among 1,900;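 active = duplicate-averaged calcium rise in uninduced cells above buffer wells' mean plus 5 SD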
MrgX1 ag confirm = MrgX1 receptor agonists, duplicate retest, confirmation, HEK293 cells, Fluo-4 calcium flux; shares compounds with MrgX1 ag; Fluo-4 calcium fluorescence, FDSS; activation, % at 10 µM; hit rate 78% among 600;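 active = calcium signal rise, corrected for plate position, at least 3 library SD high, with starting brightness within 5 such deviations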; note: reference of the scale not given here
MrgX1 PAM conf = MrgX1 positive allosteric modulators, duplicate retest, confirmation, HEK293 cells, Fluo-4 calcium flux; activation (ratio percentage), % at 10 µM; Fluo-4 calcium fluorescence, FDSS; hit rate 13% among 1,200; shares compounds with MrgX1 allo act;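 active = ratio at least 3 SD above the weak peptide control, stable starting fluorescence, no direct agonism earlier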;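 note: compound followed by low BAM8-22 agonist challenge near EC20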
MrgX1 antag conf = MrgX1 receptor antagonists, duplicate retest, confirmation, HEK293 cells, Fluo-4 calcium flux; shares compounds with MrgX1 antagonist; BAM8-22 calcium flux; stronger effect = lower value; remaining BAM8-22 calcium response % of control (stronger effect = lower value), % at 10 µM; hit rate 19% among 2,300;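 active = remaining agonist calcium response no higher than 100% minus 3 SD of agonist-only control wells, with starting fluorescence near control levels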;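 note: agonist BAM8-22 given at a near maximal EC90 to ECmax level; peak minus minimum fluorescence divided by baseline after agonist addition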
HEK293 Ca flux = nonspecific calcium signal in parental HEK293, confirmation, counter-screen for MrgX1 antagonist project, parental HEK293 cells, Fluo-4 calcium flux. shares compounds with MrgX1 antagonist. Fluo-4 calcium fluorescence, FDSS. fluorescence ratio F(max-min)/F0 at 10 µM. hit rate 2% among 4,000. AID 624111, 2012;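 active = duplicate-averaged calcium fluorescence ratio at least three times the standard deviation of buffer wells, a nonspecific response in parental cells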
HEK293 Ca counter = calcium response in parental HEK293 cells, primary screen, counter-screen for MrgX1 allosteric activator project, cell-based, Fluo-4 calcium flux, duplicate | AID 624114, 2012 | shares compounds with MrgX1 antagonist | hit rate 0.4% among 4,000 | fluorescence ratio F(max-min)/F0 at 10 µM | Fluo-4 fluorescence ratio; stronger effect = higher value;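 active = calcium fluorescence ratio, averaged over duplicates, at least 3 SD of the buffer-well ratio, meaning a nonspecific response in receptor-free cells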;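 note: untransfected parental HEK293 lacking MrgX1 used as counterscreen for MrgX1 allosteric activators; fluorescence change taken during the second addition on a kinetic imager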
HEK293 Ca cntr2 = calcium response in parental HEK293 cells, primary screen, counter-screen for MrgX1 agonist project, cell-based, Fluo-4 calcium flux, duplicate, agonist mode | shares compounds with MrgX1 antagonist | Fluo-4 calcium fluorescence (FDSS); stronger effect = higher value | fluorescence ratio F(max-min)/F0 at 10 µM | hit rate 8.7% among 4,000;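 active = calcium fluorescence ratio at least three times the spread of buffer wells, meaning a non-specific response in parental cells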
An asterisk follows results filed as active; i = inactive; . = not tested or not shown.

SMILES | RGS4 pot | MrgX1 ag | RGS4 inh | MrgX1 allo act | MrgX1 antagonist | RGS4 inh valid | M3R Ca ctr | M3R basal Ca ctr | HEK293 Ca flux | HEK293 Ca counter | HEK293 Ca cntr2 | others
COc1ccc(C(=O)CCS(=O)(=O)c2ccc(F)cc2)cc1OC | i | 31.2* | 35.5* | i | i | 168.0%* | 28.5%* | 15.0%* | i | i | i | MrgX1 ag confirm=140.9%*
COc1ccc(CC(NC(C)=O)C(=O)NC2CCN(S(=O)(=O)c3ccccc3)CC2)c(OC)c1 (configuration not stated) | i | i | i | i | i | . | i | i | . | . | .
O=[N+]([O-])c1cc(Cl)cc(/C=N/NC(=S)Nc2ccc(S(=O)(=O)N3CCOCC3)cc2)c1O | i | i | i | i | i | i | i | i | . | . | .
CC(=O)NCc1ccc(C(=O)CCl)cc1 | i | 34.7* | 6.69* | i | i | 40.0%* | i | 9.5%* | i | i | i | MrgX1 ag confirm=196.7%*
Cc1ccc(NC(=O)CSC(N)=O)cc1Cl | i | i | 6.07* | i | -4.95* | 12.0%* | i | i | i | i | i | MrgX1 antag conf=85.5%*
COc1ccc(C2=Nn3c(nnc3-c3ccncc3)SC2)cc1OC | i | i | 5.15* | 8.17* | i | 9.0%* | i | i | i | i | i | MrgX1 PAM conf=i
Cc1ccc(CN=Cc2[nH]c3ccc(Br)c(Cl)c3c2O)cc1 | i | i | i | i | -6.83* | i | i | 48.0%* | 0.226* | i | i | MrgX1 antag conf=i
Fc1ccc(NC(=S)NCCc2ccc(Cl)cc2)cc1 | i | i | i | i | i | . | . | . | . | . | .
CC(C)[C@H](NC(N)=O)C(=O)Nc1ccc(F)c(Cl)c1 | i | i | i | i | i | . | . | . | . | . | .
O=C(O)CC1(CC(=O)NCc2ccc(Cl)cc2)CCCCC1 | i | i | i | i | i | . | . | . | . | . | .
